# High-throughput results: PubChem, The Scripps Research Institute Molecular Screening Center
# OX1R antag-1 – OX1R (HCRTR1) antagonists, primary screen, fluorescence, CHO/OX1R cells, Fluo-8 calcium, orexin A. 0.43% of 330,000 active. inhibition, % at 5 µM. AID 434989, 2010. Fluo-8 calcium fluorescence;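 active = inhibition above its plate's threshold, mean inhibition of all tested compounds on the plate plus 3 SD, cut at about 37% in these data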;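 also: 0% = orexin A challenge wells and 100% = SB-334867-A antagonist wells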
# CHO parental Ca – ATP-evoked calcium signal inhibitors, parental CHO, primary screen, counter-screen for OX1R antagonist project, cell-based, fluorescence, Fluo-8 calcium dye; 0.63% of 330,000 active; parental CHO-K1, ATP-induced calcium, Fluo-8 fluorescence; inhibition, % at 5.6 µM;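 active = inhibition above that plate's mean sample inhibition plus 3 SD, cut at about 26% in these data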;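 also: 0% = ATP-challenged DMSO wells and 100% = DMSO wells without ATP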
#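 material = parental CHO cells | also added = ATP as calcium-mobilizing challenge | dosing = single point at 5.6 µM | detection = intracellular calcium via Fluo-8 no-wash fluorescent dye | read-out = % inhibition | benchmarks = low control ATP plus DMSO, high control DMSO only | repeats = one well per compound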
# TAAR1 agonist – human TAAR1 agonists, primary screen, Fluo-8 calcium fluorescence, CHO RD-HGA16 cells; activation, % at 3 µM; vehicle wells 0%, saturating PEA agonist 100%; Trace amine-associated receptor 1 (Homo sapiens), Q96RJ0; 0.99% of 360,000 active;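 active = activation above the mean activation of all test compounds in the run plus 3 SD, cut at about 38% in these data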
# Target sequence (Q96RJ0 whole entry, looked up): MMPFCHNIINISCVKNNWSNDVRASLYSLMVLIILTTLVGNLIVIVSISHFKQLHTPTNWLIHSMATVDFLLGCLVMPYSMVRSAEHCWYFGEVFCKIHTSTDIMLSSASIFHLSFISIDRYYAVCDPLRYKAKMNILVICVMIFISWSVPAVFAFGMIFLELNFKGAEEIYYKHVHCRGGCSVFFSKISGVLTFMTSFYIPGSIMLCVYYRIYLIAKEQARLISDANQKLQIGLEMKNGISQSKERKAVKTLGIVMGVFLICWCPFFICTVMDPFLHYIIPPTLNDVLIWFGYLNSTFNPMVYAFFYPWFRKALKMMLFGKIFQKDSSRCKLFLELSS
#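 Signal – calcium-sensitive Fluo-8 signal, excitation 470-495, emission 515-575 nm · System – RD-HGA16 (CHO) cells co-expressing Gα16 and hTAAR1 · Incubation – 17-24 h seeding, 75 min 37 °C dye, 30 min RT · Compound dosing – 3 µM single concentration · Repeats – no replicates (n 1)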
# GPR7 antag – GPR7 receptor antagonists, primary screen, cell-based, fluorescence, single concentration; AID 1861, 2009; inhibition, % at 4.4 µM; GPR7-expressing cells, fluorescence antagonist assay; 1.1% of 290,000 active; Neuropeptides B/W receptor type 1 (Homo sapiens), P48145; in the data active = inhibition above about 16%, passing the limit was not always enough;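 also: cells stimulated with the agonist NPW; 0% = agonist with vehicle and 100% = vehicle without agonist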
# Target sequence (P48145 whole entry, looked up): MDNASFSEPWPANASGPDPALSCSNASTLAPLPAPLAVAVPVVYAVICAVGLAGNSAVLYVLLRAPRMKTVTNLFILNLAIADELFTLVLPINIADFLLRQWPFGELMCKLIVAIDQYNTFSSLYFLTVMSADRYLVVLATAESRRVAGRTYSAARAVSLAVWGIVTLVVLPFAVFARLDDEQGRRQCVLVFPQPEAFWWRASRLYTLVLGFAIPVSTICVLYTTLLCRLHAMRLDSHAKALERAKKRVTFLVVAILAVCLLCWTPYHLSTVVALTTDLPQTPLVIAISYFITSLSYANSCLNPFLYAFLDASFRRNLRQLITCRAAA
# OX1R antag-2 – antagonists of human orexin 1 receptor (OX1R). Orexin/Hypocretin receptor type 1 (Homo sapiens), O43613. inhibition, % at 6.6 µM. 1.8% of 330,000 active. OX1R-expressing cells, FRET antagonist read-out; in the data active = inhibition mostly above about 38%, no sharp cut-off; inactive = mostly below about 40%;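 also: 0% = agonist challenge alone and 100% = reference antagonist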
# TAAR1 antag – human TAAR1 antagonists, primary screen, Fluo-8 calcium fluorescence, CHO RD-HGA16 cells. antagonist. inhibition, % at 3 µM. 1.5% of 360,000 active;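 active = inhibition above a per-plate cutoff, the mean inhibition of test compounds on that plate plus 3 SD, cut at about 49% in these data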;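 also: 0% = DMSO plus EC80 beta-PEA response and 100% = DMSO alone without agonist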
#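 Assay system: RD-HGA16 CHO cells with stable hTAAR1 and Gα16 / Reagent: EC80 β-phenethylamine stimulus / Doses: 3 µM, single point / Timing: dye loading 75 min at 37 °C, then 30 min room temperature / Measured by: Fluo-8 intracellular calcium dye fluorescence, real-time kinetic reads / Controls: vehicle wells and EC80 agonist wells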
# TAAR1 nonsel count – nonselective antagonists in TAAR1 counter-screen cells, counter-screen for hTAAR1 antagonist project, cell-based, fluorescence, calcium. shares compounds with TAAR1 antag. counterscreen cell line, antagonist mode. inhibition, % at 3 µM. 77% of 2,400 active; in the data active = inhibition above about 22%;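 also: CHO-Ga16 host cells stimulated with ATP at an EC80 level; 0% = agonist EC80 plus vehicle and 100% = vehicle without agonist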
# TAAR1 antag conf – human TAAR1 antagonists, retest of hits, confirmation, cell-based, fluorescence; shares compounds with TAAR1 antag; TAAR1-expressing cells, fluorescence antagonist read-out; inhibition, % at 3 µM; 40% of 2,400 active; AID 651785, 2012; in the data active = inhibition above about 49%;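 also: CHO-Ga16 host cells challenged with agonist PEA near its EC80; 0% = agonist at EC80 plus vehicle and 100% = vehicle with no agonist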
# Ga16 ag counter – calcium activation in Ga16-expressing cells, counter-screen for TAAR1 antagonist project, cell-based, fluorescence | shares compounds with TAAR1 antag | agonist counterscreen | activation, % at 3 µM | 18% of 2,400 active | AID 651953, 2012; in the data active = activation above about 12%;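 also: 0% = vehicle wells and 100% = saturating stimulus response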
# TAAR1 ag count – TAAR1 activation by candidate antagonists – cell-based, fluorescence, counter-screen for TAAR1 antagonist project. shares compounds with TAAR1 antag. hTAAR1 cell line, agonist mode. activation, % at 3 µM. 2% of 2,400 active. AID 651955, 2012; in the data active = activation above about 37%;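 also: CHO cells stably expressing TAAR1 with calcium dye readout; 0% = DMSO vehicle and 100% = full agonist response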
# The depositor's hits bear a star; · = not tested or not shown. This is a sample that favours compounds with a hit; in the whole collection about 4.6% have one here.
SMILES,OX1R antag-1,CHO parental Ca,TAAR1 agonist,GPR7 antag,OX1R antag-2,TAAR1 antag,TAAR1 nonsel count,TAAR1 antag conf,Ga16 ag counter,TAAR1 ag count
CCc1cccc(CC)c1NC(=O)COC(=O)c1ccc2c(c1)S(=O)(=O)c1ccccc1C2=O,-19,-12,-1,-15,33,-1,·,·,·,·
CCOc1cc(/C=C2\CN(C)C/C(=C\c3ccc(O)c(OCC)c3)C2=O)ccc1O,-30,-28,15,-2,-9,17,·,·,·,·
COc1ccc(C(=O)N/N=C/c2ccc(OC)c(OS(=O)(=O)c3ccccc3)c2)cc1,-33,-14,4,-3,9,71*,19,33,5,0
Cc1ccc(C)c(/C=N/Nc2ccccn2)c1,-8,-7,-4,7,27,105*,-2,0,1,0
C[C@H]1COC(=O)[C@H](Cc2ccc(F)cc2)C/C=C\C[C@H](CC(=O)NCCO)C(=O)N1,-15,-4,2,·,5,1,·,·,·,·
CCOC(=O)c1cc2c(=O)n3ccccc3nc2n(Cc2ccco2)c1=NC(=O)c1cccc(OC)c1,-21,-15,9,-1,41,56*,25*,33,4,2
CC1CC(C)CN(S(=O)(=O)c2ccc3c(c2)C(C)(C)C(=O)N3C)C1 (stereo not given),-11,-11,4,6,30,-4,·,·,·,·
COC(=O)CCCC[C@@H]1O[C@H](CCc2ccccc2)CC2=C1C(=O)OC(C)(C)O2,·,·,6,·,·,61*,26*,50*,4,5
NC(=O)c1nc[nH]c1C(=O)Nc1cccc(C(F)(F)F)c1,-29,-13,5,·,2,-12,·,·,·,·
CCc1ccc(CN(C)C(=O)C2CCC(=O)N(CCCN3CCCC3=O)C2)cc1 (stereo not given),-3,1,1,-23,2,-13,·,·,·,·
Cc1ccc(NC(=O)CN(C)C(=O)c2cc(-c3ccco3)nc3ccccc23)cc1,-11,-27,11,·,6,1,·,·,·,·
O=C1CC(c2ccco2)CC2=C1C1c3ccccc3C(=O)N1c1ccccc1N2 (stereo not given),-28,-2,16,11,15,64*,24*,45,5,8
Cc1c(C#N)c(O)n(C)c(=O)c1N=Nc1ccc(S(N)(=O)=O)cc1,·,·,-1,-16,·,13,·,·,·,·
COc1ccc(-c2nc(NC(=O)c3ccc(OCC(=O)Nc4ccc(F)cc4)c(OC)c3)sc2C)cc1,-14,-17,7,-10,9,65*,30*,47,10,10
Cc1ccccc1N(C(=O)c1snc(C(N)=O)c1N)C(C(=O)NC1CCCCC1)c1ccc(O)cc1 (stereo not given),-11,-9,3,4,8,73*,20,56*,5,3
CC(C)[C@H](NC(N)=O)C(=O)NNC(=O)COc1cccc(C(F)(F)F)c1,10,21,4,-6,13,6,·,·,·,·
C/C(N)=C(/C#N)C(=O)COC(=O)CNC(=O)c1ccc(Cl)cc1Cl,-24,-17,9,-6,7,14,·,·,·,·
COc1ccc(/C=C/C(=O)c2cc(F)ccc2OC(=O)c2ccc(OC)c(OC)c2)cc1OC,-14,12,8,8,25,29,·,·,·,·
CCN=C(NCC)SC1CC(=O)N(c2ccc(OC)cc2)C1=O (stereo not given),-25,-5,23,8,22,65*,30*,55*,12*,18
Nc1nc(/C=C/c2cccnc2)nc(-c2ccccc2O)n1,-7,9,33,-5,39,67*,32*,58*,14*,18
CC1C(=O)Nc2ccc(S(=O)(=O)Nc3ccccc3Br)cc2NC1=O (stereo not given),-10,11,0,-9,-3,-32,·,·,·,·
Nc1ccc(-c2nc3cc([N+](=O)[O-])ccc3o2)cc1,-22,-6,5,2,9,55*,20,19,3,-3
CCOC(=O)c1cc2c(=O)n3ccccc3nc2n(C(C)C)c1=NC(=O)c1ccco1,-24,-8,5,-8,29,3,·,·,·,·
CCCCCCn1nc(C(=O)OCC(=O)c2c(N)n(C)c(=O)n(C)c2=O)c2ccccc2c1=O,-22,-15,6,5,16,78*,36*,53*,9,8
COc1cc(/C=N/n2cnnc2)ccc1OC(=O)c1ccncc1,-7,-11,2,-8,3,107*,6,4,1,-1
SMILES,OX1R antag-1,CHO parental Ca,TAAR1 agonist,GPR7 antag,OX1R antag-2,TAAR1 antag,TAAR1 nonsel count,TAAR1 antag conf,Ga16 ag counter,TAAR1 ag count
CC(=O)N(C)c1ccc(NC(=O)Nc2ccc(C)cc2)cc1,-8,-5,26,-6,14,57*,19,44,10,20
COc1ccccc1CNC(=O)C1=CCN(S(=O)(=O)c2ccc(C)cc2)CC1,-25,3,4,-2,10,-6,·,·,·,·
C=CCNc1nc(N)c(C(=C(C#N)C#N)c2ccc(Br)cc2)s1,1,-9,9,6,12,68*,27*,62*,6,15
C[C@H]1CN([C@@H](C)CO)C(=O)CCCn2nncc2CO[C@H]1CN(C)S(=O)(=O)c1ccc(Oc2ccccc2)cc1,·,·,6,·,·,-15,·,·,·,·
O=C(Nc1ccc(CN2CCOCC2)cc1)c1cccc(-c2cc3ccccc3oc2=O)c1,-21,-15,15,-12,9,64*,27*,47,9,6
O=C1CCCc2c1cc(C(=O)Nc1ccc(Br)cn1)c(=O)n2-c1ccccc1,-32,-16,11,-11,7,106*,1,-3,2,-1
COc1ccnc(Oc2ccc(F)cc2)c1C(=O)N/C=N/OCc1ccc(F)cc1Cl,-17,-11,31,-8,22,76*,41*,61*,14*,16
O=C(/C=C/c1ccc(Br)o1)NCCCN1CCOCC1,-3,-10,1,-1,15,1,·,·,·,·
